# Source: ChEMBL document CHEMBL5058577, “EUbOPEN Chemogenomics Library 2 (Multiplex)” (2022)
# Tested on: U2OS
# Assay: Multiplex assay against U2OS
# Assay type: toxicity, cell-based
# Settings: human
# How it was run: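 Hoechst33342, BioTracker Green Microtubule Cytoskeleton Dye, MitoTracker Red and Annexin V Alexa Fluor 680 were added to live cells at seeding, and imaging on a CQ1 microscope at 37°C and 5% CO2 followed compound addition. Gating by CellPathfinder machine learning separated cells into Hoechst high-intensity objects or normal cells, then normal cells into healthy, pyknosed or fragmented nuclei, then pyknosed cells into mitotic or apoptotic. Per cents of healthy-nucleus cells are reported for the tubulin, mitochondrial-mass and membrane-permeability phenotypes.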
# [1] = 12 h, 1 µM, compound concentration 1 uM, replicate 1
# [2] = 12 h, 1 µM, compound concentration 1 uM, replicate 2
# [3] = 12 h, 10 µM, compound concentration 10 uM, replicate 1
# [4] = 12 h, 10 µM, compound concentration 10 uM, replicate 2
# [5] = 24 h, 1 µM, compound concentration 1 uM, replicate 1
# [6] = 24 h, 1 µM, compound concentration 1 uM, replicate 2
# [7] = 24 h, 10 µM, compound concentration 10 uM, replicate 1
# [8] = 24 h, 10 µM, compound concentration 10 uM, replicate 2
# [9] = 48 h, 1 µM, compound concentration 1 uM, replicate 1
# [10] = 48 h, 1 µM, compound concentration 1 uM, replicate 2
# [11] = 48 h, 10 µM, compound concentration 10 uM, replicate 1
# [12] = 48 h, 10 µM, compound concentration 10 uM, replicate 2
smiles,measurement,setting,value
Cc1ccc(-c2ccc(F)cc2COc2ccc(CCC(=O)O)cc2)cc1,Population Apoptotic (%),[1],75%
same,Population Fragmented Nuclei (%),[1],22%
same,Population Healthy Nuclei (%),[1],71%
same,Population Mitotic Cells (%),[1],25%
same,Population Normal (%),[1],97%
same,Population Pyknosed Nuclei (%),[1],5%
same,Total Cell Count,[1],277
same,Population Apoptotic (%),[2],100%
same,Population Fragmented Nuclei (%),[2],17%
same,Population Healthy Nuclei (%),[2],74%
same,Population Mitotic Cells (%),[2],0%
same,Population Pyknosed Nuclei (%),[2],8%
same,Total Cell Count,[2],135
same,Population Apoptotic (%),[3],75%
same,Population Fragmented Nuclei (%),[3],31%
same,Population Healthy Nuclei (%),[3],61%
same,Population Mitotic Cells (%),[3],25%
same,Population Normal (%),[3],98%
same,Population Pyknosed Nuclei (%),[3],6%
same,Total Cell Count,[3],238
same,Population Apoptotic (%),[4],83%
same,Population Fragmented Nuclei (%),[4],14%
same,Population Healthy Nuclei (%),[4],75%
same,Population Mitotic Cells (%),[4],16%
same,Population Normal (%),[4],97%
same,Population Pyknosed Nuclei (%),[4],10%
same,Total Cell Count,[4],123
same,Population Apoptotic (%),[5],90%
same,Population Fragmented Nuclei (%),[5],21%
same,Population Healthy Nuclei (%),[5],69%
same,Population Mitotic Cells (%),[5],10%
same,Population Normal (%),[5],97%
same,Population Pyknosed Nuclei (%),[5],9%
same,Total Cell Count,[5],340
same,Population Apoptotic (%),[6],100%
same,Population Fragmented Nuclei (%),[6],20%
same,Population Healthy Nuclei (%),[6],70%
same,Population Mitotic Cells (%),[6],0%
same,Population Normal (%),[6],98%
same,Population Pyknosed Nuclei (%),[6],8%
same,Total Cell Count,[6],175
same,Population Apoptotic (%),[7],94%
same,Population Fragmented Nuclei (%),[7],26%
same,Population Healthy Nuclei (%),[7],67%
same,Population Mitotic Cells (%),[7],5%
same,Population Normal (%),[7],98%
same,Population Pyknosed Nuclei (%),[7],5%
same,Total Cell Count,[7],295
same,Population Apoptotic (%),[8],93%
same,Population Fragmented Nuclei (%),[8],22%
same,Population Mitotic Cells (%),[8],6%
same,Population Normal (%),[8],97%
same,Population Pyknosed Nuclei (%),[8],9%
same,Total Cell Count,[8],160
same,Population Apoptotic (%),[9],89%
same,Population Fragmented Nuclei (%),[9],17%
same,Population Healthy Nuclei (%),[9],74%
same,Population Mitotic Cells (%),[9],10%
same,Population Normal (%),[9],97%
same,Population Pyknosed Nuclei (%),[9],8%
same,Total Cell Count,[9],487
same,Population Apoptotic (%),[10],95%
same,Population Fragmented Nuclei (%),[10],15%
same,Population Healthy Nuclei (%),[10],75%
same,Population Mitotic Cells (%),[10],5%
same,Total Cell Count,[10],242
same,Population Apoptotic (%),[11],87%
same,Population Fragmented Nuclei (%),[11],21%
same,Population Healthy Nuclei (%),[11],70%
same,Population Mitotic Cells (%),[11],12%
same,Population Normal (%),[11],97%
same,Population Pyknosed Nuclei (%),[11],7%
same,Total Cell Count,[11],421
same,Population Apoptotic (%),[12],88%
same,Population Fragmented Nuclei (%),[12],16%
same,Population Healthy Nuclei (%),[12],72%
same,Population Mitotic Cells (%),[12],11%
same,Population Normal (%),[12],98%
same,Total Cell Count,[12],236
